The text below walks through data of paper PMC12618243 (Nature Structural & Molecular Biology, 2025).

Test [1] relates to S. cerevisiae ist2;psd1-KO strain (AWY327). Nature of the test: Yeast complementation. The class given is cell-based. To be noted: 2% galactose, 30 °C, 3–4 days.
A short description of test [2]: Lipid-scrambling assay in liposomes. Type of test: biochemical. As to conditions: absence and presence of 1 mM Ca^2+. In outline:
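GDN-purified membrane proteins reconstituted into destabilized liposomes (lipid stock 10 mg ml−1, three freeze–thaw cycles, stored −80 °C). Liposomes diluted to 20 µM final in 80 mM HEPES pH 7.5, 300 mM KCl, 2 mM EGTA in a quartz cuvette. NBD fluorescence recorded 60 s, 30 mM dithionite added to bleach outer-leaflet NBD, then recorded a further 6 min. Traces normalized to fluorescence just before dithionite.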

“Also recorded” adds a separate entry of the source.

Regarding `C[N+](C)(C)CCO` [choline, reference compound], in test [1], the “Growth complementation (in words)” value is recorded as “growth deficit can be alleviated”.

B1: TMEM16A: murine TMEM16A, unable to scramble lipids (protein, UniProt Q8BHY3 1-960, looked up)
Anoctamin-1: MRVPEKYSTLPAEDRSVHIVNICAIEDLGYLPSEGTLLNSLSVDPDAECKYGLYFRDGKRKVDYILVYHHKRASGSRTLARRGLQNDMVLGTRSVRQDQPLPGKGSPVDAGSPEVPMDYHEDDKRFRREEYEGNLLEAGLELENDEDTKIHGVGFVKIHAPWHVLCREAEFLKLKMPTKKVYHISETRGLLKTINSVLQKITDPIQPKVAEHRPQTTKRLSYPFSREKQHLFDLTDRDSFFDSKTRSTIVYEILKRTTCTKAKYSMGITSLLANGVYSAAYPLHDGDYEGDNVEFNDRKLLYEEWASYGVFYKYQPIDLVRKYFGEKVGLYFAWLGAYTQMLIPASIVGVIVFLYGCATVDENIPSMEMCDQRYNITMCPLCDKTCSYWKMSSACATARASHLFDNPATVFFSVFMALWAATFMEHWKRKQMRLNYRWDLTGFEEEEEAVKDHPRAEYEARVLEKSLRKESRNKETDKVKLTWRDRFPAYFTNLVSIIFMIAVTFAIVLGVIIYRISTAAALAMNSSPSVRSNIRVTVTATAVIINLVVIILLDEVYGCIARWLTKIEVPKTEKSFEERLTFKAFLLKFVNSYTPIFYVAFFKGRFVGRPGDYVYIFRSFRMEECAPGGCLMELCIQLSIIMLGKQLIQNNLFEIGIPKMKKFIRYLKLRRQSPSDREEYVKRKQRYEVDFNLEPFAGLTPEYMEMIIQFGFVTLFVASFPLAPLFALLNNIIEIRLDAKKFVTELRRPVAIRAKDIGIWYNILRGVGKLAVIINAFVISFTSDFIPRLVYLYMYSQNGTMHGFVNHTLSSFNVSDFQNGTAPNDPLDLGYEVQICRYKDYREPPWSEHKYDISKDFWAVLAARLAFVIVFQNLVMFMSDFVDWVIPDIPKDISQQIHKEKVLMVELFMREEQGKQQLLDTWMEKEKPRDVPCNNHSPTTHPEAGDGSPVPSYEYHGDAL
On to B1, for which the “Lipid scrambling activity (in words)” value in test [2] is listed as “unable to scramble lipids; also recorded: Absence of lipid-scrambling activity”.

B2: IST2^716: construct containing the first 716 amino acids of IST2 (protein)
chain: MSQTITSLDPNCVIVFNKTSSANEKSLNVEFKRLNIHSIIEPGHDLQTSYAFIRIHQDNAKPLFSFLQNLDFIESIIPYHDTELSDDLHKLISISKSKILEAPKQYELYNLSNLTNNPKQSLYFAFLQNYIKWLIPFSFFGLSIRFLSNFTYEFNSTYSLFAILWTLSFTAFWLYKYEPFWSDRLSKYSSFSTIEFLQDKQKAQKKASSVIMLKKCCFIPVALLFGAILLSFQLYCFALEIFIKQIYNGPMISILSFLPTILICTFTPVLTVIYNKYFVEPMTKWENHSSVVNAKKSKEAKNFVIIFLSSYVPLLITLFLYLPMGHLLTAEIRTKVFNAFSILARLPTHDSDFIIDTKRYEDQFFYFIVINQLIQFSMENFVPSLVSIAQQKINGPNPNFVKAESEIGKAQLSSSDMKIWSKVKSYQTDPWGATFDLDANFKKLLLQFGYLVMFSTIWPLAPFICLIVNLIVYQVDLRKAVLYSKPEYFPFPIYDKPSSVSNTQKLTVGLWNSVLVMFSILGCVITATLTYMYQSCNIPGVGAHTSIHTNKAWYLANPINHSWINIVLYAVFIEHVSVAIFFLFSSILKSSHDDVANGIVPKHVVNVQNPPKQEVFEKIPSPEFNSNNEKELVQRKGSANEKLHQELGEKQPASSANGYEAHAATHANNDPSSLSSASSPSLSSSSSSSKTGVVKAVDNDTAGSAGKKPLATESTE
modifications: left off: SBP, N-terminal, state not stated | myc, N-terminal, state not stated
With B2, the “Lipid scrambling activity (in words)” value in test [2] is recorded as “pronounced scrambling activity in the absence of Ca^2+, which was not further enhanced upon Ca^2+ addition; also recorded: Ca^2+-independent scrambling”. For the same molecule, the “Growth complementation (in words)” value in test [1] is “growth is not rescued”.
